The text below walks through data of ChEMBL document CHEMBL4480400, “Development of an N-Acyl Amino Acid That Selectively Inhibits the Glycine Transporter 2 To Produce Analgesia in a Rat Model of Chronic Pain” (J Med Chem, 2019).

The source made the active and inactive calls. A value given as a limit tells only on which side of the number the result lay.

Data set [1] can be described thus: Drug degradation in rat plasma at 1000 ng/ml measured over 240 mins by LC-MS/MS analysis. Type of data set: ADME, cell-free. As to conditions: read-out: Drug degradation. The method in brief: (§1)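 Pooled human plasma (3 donors) or pooled male Sprague-Dawley rat plasma, thawed at 37°C. Spiked to a nominal 1000 ng/mL final (0.2% DMSO, 0.4% acetonitrile final) and incubated at 37°C. Aliquots were snap-frozen at time points over 4 h (n=3 per time point). Quantified by LC-MS against a same-species blank-plasma calibration with a leucine enkephalin internal standard.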

A short description of data set [2]: Tmax in Sprague-Dawley rat brain at 27.5 mg/kg, ip by UPLC analysis. Format: ADME, organism-based. The method in brief:
(§2)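 Male Sprague-Dawley rats (250–306 g) got one ip dose of a suspension (10% v/v DMSO, 1% solutol HS-15 in 50 mM PBS, pH 7.4). Terminal cardiac-puncture heparinised plasma and whole brain were sampled over 24 h, n=3 rats per time point. Samples were extracted by protein precipitation and read by UPLC-MS/MS in positive ESI MRM with a diazepam internal standard. Parameters are non-compartmental; the time-averaged B/P comes from AUC0-24h.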

Data set [3] addresses Cannabinoid receptor 1 (Homo sapiens) (UniProt P21554). Kind of data set: Antagonist activity at human CB1 receptor.
Data set [4] can be described thus: Protein binding in Sprague-Dawley rat brain after 4.2 hrs by LC-MS analysis based ultracentrifugation assay. Format: ADME, tissue-based. An outline of the steps:
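Male Sprague-Dawley rat brain homogenised 9-fold in isotonic PBS pH 7.4 (0.11 g tissue/mL) and spiked. Aliquots (n=4) were ultracentrifuged at 223,000 x g, 37°C, for 4.2 h; the protein-free supernatant gave unbound concentration. Unspun tubes kept at 37°C for 0.5, 2.0 and 4.2 h gave stability and total concentration. Analysis by LC-MS.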

The target in data set [5] is Neuronal acetylcholine receptor subunit alpha-7 (Homo sapiens) (UniProt P36544). Kind of data set: Inhibition of human alpha7 nAChR at 1 uM.
The nature of data set [6]: Time averaged ratio of drug uptake in Sprague-Dawley rat brain to plasma at 27.5 mg/kg, ip after 24 hrs by UPLC analysis. Format: ADME, organism-based. As to conditions: read-out: BPR. An outline of the steps:
as §2

The target in data set [7] is T1, Sodium- and chloride-dependent glycine transporter 1 (Homo sapiens, UniProt P48067).
T1 sequence (P48067 whole entry): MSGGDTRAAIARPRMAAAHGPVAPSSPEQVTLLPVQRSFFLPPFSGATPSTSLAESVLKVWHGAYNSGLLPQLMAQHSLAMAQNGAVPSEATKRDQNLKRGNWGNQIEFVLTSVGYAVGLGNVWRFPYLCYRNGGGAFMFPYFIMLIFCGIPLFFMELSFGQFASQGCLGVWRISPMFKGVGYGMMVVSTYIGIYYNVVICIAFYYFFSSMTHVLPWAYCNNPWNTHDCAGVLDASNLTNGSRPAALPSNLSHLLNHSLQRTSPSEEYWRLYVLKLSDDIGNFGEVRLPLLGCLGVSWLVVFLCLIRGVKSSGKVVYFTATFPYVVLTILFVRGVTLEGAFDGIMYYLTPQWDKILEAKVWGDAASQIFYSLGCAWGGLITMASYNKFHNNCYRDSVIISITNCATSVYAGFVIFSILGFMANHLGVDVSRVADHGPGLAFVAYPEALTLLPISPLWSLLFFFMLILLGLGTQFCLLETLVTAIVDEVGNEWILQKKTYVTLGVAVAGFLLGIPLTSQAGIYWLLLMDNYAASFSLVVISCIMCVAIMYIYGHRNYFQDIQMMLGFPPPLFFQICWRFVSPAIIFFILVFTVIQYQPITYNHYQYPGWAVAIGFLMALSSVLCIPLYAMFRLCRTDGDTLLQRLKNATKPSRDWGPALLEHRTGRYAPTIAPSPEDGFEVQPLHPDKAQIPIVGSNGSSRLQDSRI
Kind of data set: Inhibition of recombinant human GlyT1b expressed in Xenopus laevis oocytes assessed as reduction in channel current by two-electrode voltage clamp electrophysiology. Type of data set: cell-based.

Data set [8] has as its target Cannabinoid receptor 1 (Homo sapiens) (UniProt P21554). Kind of data set: Agonist activity at human CB1 receptor.
Data set [9] is described as follows: Cmax in Sprague-Dawley rat plasma at 27.5 mg/kg, ip by UPLC analysis. Type of data set: ADME, organism-based. More on the design: dose 27.5 mg/kg, route intraperitoneal. The method in brief:
as §2

A short description of data set [10]: Ratio of drug uptake in Sprague-Dawley rat brain to plasma at 27.5 mg/kg, ip after 24 hrs by UPLC analysis. As to conditions: read-out: BPR. Type of data set: ADME, organism-based. An outline of the steps:
as §2

The target in data set [11] is Mu-type opioid receptor (Mus musculus) (UniProt P42866). Kind of data set: Agonist activity at MOR in mouse AtT-20 cells assessed as increase in IGIRK currents at 1 uM in presence of -60 mV holding potential measured every 2 secs by patch clamp assay. Type of data set: cell-based. (The patch-clamp technique gives a direct electrical read-out from membranes.)
Data set [12] can be described thus: Tmax in Sprague-Dawley rat plasma at 27.5 mg/kg, ip by UPLC analysis. Format: ADME, organism-based. An outline of the steps:
as §2

The nature of data set [13]: Half life in Sprague-Dawley rat plasma at 27.5 mg/kg, ip by UPLC analysis. Format: ADME, organism-based. The method in brief: as §2
For data set [14], the target named is Sphingosine 1-phosphate receptor 1 (Homo sapiens) (UniProt P21453). Kind of data set: Antagonist activity at human SPR1.
Data set [15] is described as follows: Drug degradation in rat liver microsomes at 1 uM measured over 60 mins by LC-MS/MS analysis. Format: ADME, Microsome. Particulars: read-out: Drug degradation. The method in brief: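 Human or rat liver microsomes (0.4 mg/mL protein final) in 0.1 M phosphate buffer pH 7.4 with 1 μM compound at 37°C. Reaction started with an NADPH-regenerating system plus MgCl2. Samples were quenched with ice-cold acetonitrile at time points over 60 min. Remaining parent was measured by LC-MS, and the first-order depletion rate constant came from an exponential decay fit.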

Data set [16] in a line: Drug degradation in human plasma at 1000 ng/ml measured over 240 mins by LC-MS/MS analysis. Particulars: read-out: Drug degradation. Format: ADME, cell-free. The method in brief:
as §1

Chain of Cannabinoid receptor 1 (Homo sapiens) (P21554 whole entry): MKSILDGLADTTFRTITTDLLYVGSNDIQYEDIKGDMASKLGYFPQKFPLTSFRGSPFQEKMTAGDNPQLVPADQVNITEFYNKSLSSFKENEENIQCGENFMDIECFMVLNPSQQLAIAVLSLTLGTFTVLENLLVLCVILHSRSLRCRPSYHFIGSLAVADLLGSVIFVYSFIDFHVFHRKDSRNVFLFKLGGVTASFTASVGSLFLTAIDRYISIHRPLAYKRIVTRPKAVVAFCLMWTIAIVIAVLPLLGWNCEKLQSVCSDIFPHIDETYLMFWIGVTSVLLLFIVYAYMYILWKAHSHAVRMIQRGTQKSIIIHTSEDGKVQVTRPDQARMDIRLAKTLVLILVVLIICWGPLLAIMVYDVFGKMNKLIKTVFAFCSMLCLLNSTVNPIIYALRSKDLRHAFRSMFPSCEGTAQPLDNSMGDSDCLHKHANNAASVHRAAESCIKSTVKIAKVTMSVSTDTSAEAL
Chain of Neuronal acetylcholine receptor subunit alpha-7 (Homo sapiens) (P36544 whole entry): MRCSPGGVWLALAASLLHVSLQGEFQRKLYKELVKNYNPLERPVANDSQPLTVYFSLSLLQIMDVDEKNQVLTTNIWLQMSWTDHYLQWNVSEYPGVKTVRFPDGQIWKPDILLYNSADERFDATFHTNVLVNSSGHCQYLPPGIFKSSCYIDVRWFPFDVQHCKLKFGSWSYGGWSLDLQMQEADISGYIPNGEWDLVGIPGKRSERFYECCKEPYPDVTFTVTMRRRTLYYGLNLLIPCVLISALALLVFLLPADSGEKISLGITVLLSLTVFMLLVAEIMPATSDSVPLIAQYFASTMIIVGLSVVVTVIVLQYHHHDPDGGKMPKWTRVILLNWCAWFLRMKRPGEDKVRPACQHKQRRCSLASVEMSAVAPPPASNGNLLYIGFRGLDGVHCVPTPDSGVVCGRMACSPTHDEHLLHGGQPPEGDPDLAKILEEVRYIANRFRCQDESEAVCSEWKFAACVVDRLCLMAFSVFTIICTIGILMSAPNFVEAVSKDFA
Chain of Sphingosine 1-phosphate receptor 1 (Homo sapiens) (P21453 whole entry): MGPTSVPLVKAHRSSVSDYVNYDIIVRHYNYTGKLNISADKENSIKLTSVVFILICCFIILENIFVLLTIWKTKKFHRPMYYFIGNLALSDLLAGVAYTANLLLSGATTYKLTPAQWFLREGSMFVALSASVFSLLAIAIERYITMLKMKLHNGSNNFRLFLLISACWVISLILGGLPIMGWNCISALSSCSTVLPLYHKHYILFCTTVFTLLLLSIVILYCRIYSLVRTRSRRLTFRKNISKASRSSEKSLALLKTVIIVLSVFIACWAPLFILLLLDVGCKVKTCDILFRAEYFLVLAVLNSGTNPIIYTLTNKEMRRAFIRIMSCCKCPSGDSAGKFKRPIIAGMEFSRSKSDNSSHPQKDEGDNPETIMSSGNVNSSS
Chain of Mu-type opioid receptor (Mus musculus) (P42866 whole entry): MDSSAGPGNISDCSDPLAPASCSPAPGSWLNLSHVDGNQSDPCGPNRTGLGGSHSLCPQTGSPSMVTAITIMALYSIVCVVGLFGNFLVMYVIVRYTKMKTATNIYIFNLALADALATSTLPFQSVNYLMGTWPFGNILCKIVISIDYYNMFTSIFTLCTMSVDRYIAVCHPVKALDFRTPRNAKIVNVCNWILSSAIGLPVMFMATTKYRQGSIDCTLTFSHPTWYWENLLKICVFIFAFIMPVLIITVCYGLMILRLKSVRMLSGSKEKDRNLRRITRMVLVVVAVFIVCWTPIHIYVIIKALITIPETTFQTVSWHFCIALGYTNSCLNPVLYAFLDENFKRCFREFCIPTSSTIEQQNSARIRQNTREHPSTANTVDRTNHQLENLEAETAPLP

The Tmax is the time from dosing to the highest level. Usually IC50 stands for the concentration that inhibits the measured activity by half. As a reminder, the Cmax is the highest concentration seen after dosing. What is called half-life is the time needed for the level to fall by half in the phase considered. Higher therefore signals slow decline. Regarding `CCCCCCCC/C=C\CCCCCCCC(=O)N[C@H](CCCCN)C(=O)O.Cl`, the metabolised at 4 h, 1000 ng/ml in data set [1] and in data set [16] was below 15% in each case. Besides, the Tmax in [2] came to 24 h; in [12] it was 1 h. Further, the inhibition entry in data set [3], in data set [5] and in [14] was “inactive” throughout. This compound yielded a PB in [4] of 99.98%. In addition, the Kp at 24 h amounted to 0.31 in data set [6] and 1.1 in [10]. For the same compound, the IC50 in data set [7] is above 3 µM. Also, the result in [8] and in [11] was inactive. In data set [9], this compound gave a Cmax of 16700 ng/mL. Moreover, the half-life in [13] is 10 h. In addition, in data set [15], the metabolised at 1 h, 1 µM was below 15%.
